Laboratory results reported in ChEMBL document CHEMBL1158478, “Synthesis and biological evaluation of guanidino compounds endowed with subnanomolar affinity as competitive inhibitors of maize polyamine oxidase” (J Med Chem, 2009).
Calls of active or inactive are those of the source. The calls are words filed in the database; no cut-off is given here.

How the values were obtained:
[1] = target: T1, Polyamine oxidase 1 (Zea mays, UniProt O64411); assay: Inhibition of maize PAO at pH 6.5 by spectrophotometry-based Dixon plot method
T1 sequence (O64411 whole entry): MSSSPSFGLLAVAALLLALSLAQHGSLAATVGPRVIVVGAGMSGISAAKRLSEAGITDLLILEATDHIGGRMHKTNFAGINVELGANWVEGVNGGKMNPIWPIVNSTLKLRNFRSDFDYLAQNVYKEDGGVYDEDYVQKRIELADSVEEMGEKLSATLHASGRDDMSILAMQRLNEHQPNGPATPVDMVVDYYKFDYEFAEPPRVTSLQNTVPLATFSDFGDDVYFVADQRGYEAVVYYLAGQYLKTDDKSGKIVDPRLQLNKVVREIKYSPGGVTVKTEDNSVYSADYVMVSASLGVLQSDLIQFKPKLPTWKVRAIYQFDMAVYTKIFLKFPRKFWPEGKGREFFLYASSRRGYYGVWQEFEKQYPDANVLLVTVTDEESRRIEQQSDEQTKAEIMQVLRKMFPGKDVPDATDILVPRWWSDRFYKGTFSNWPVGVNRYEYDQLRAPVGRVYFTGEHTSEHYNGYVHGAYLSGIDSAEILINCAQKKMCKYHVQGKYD
Method in brief: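 H₂O₂ was detected by peroxidase-coupled 4-aminoantipyrine/3,5-dichloro-2-hydroxybenzenesulfonate adduct at 515 nm. Ki was obtained by the Dixon method. Mean of three experiments, each in duplicate.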

[2] = system: HeLa; assay: Antiproliferative activity against human HeLa cells at 1 uM after 48 hrs by MTT assay; assay type: functional, cell-based
Method in brief: (§1)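 Cells seeded at 2.5 × 10³ cells/well in DMEM with 10% FBS and allowed to adhere. They were then exposed to the test compound (0.1-10 μM) for 24, 48, 72 and 96 h. MTT reduction was read at 550 nm, and viability was taken as OD treated / OD untreated control × 100. At least three independent experiments, compared by two-way ANOVA.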

[3] = system: HeLa; assay: Antiproliferative activity against human HeLa cells at 1 uM after 72 hrs by MTT assay; assay type: functional, cell-based; method in brief: as §1
[4] = system: HeLa; assay: Antiproliferative activity against human HeLa cells at 1 uM after 96 hrs by MTT assay; assay type: functional, cell-based; method in brief: as §1
[5] = system: U-373MG ATCC; assay: Antiproliferative activity against human U373MG cells at 1 uM after 48 hrs by MTT assay; assay type: functional, cell-based; method in brief: as §1
[6] = system: U-373MG ATCC; assay: Antiproliferative activity against human U373MG cells at 1 uM after 72 hrs by MTT assay; assay type: functional, cell-based; method in brief: as §1
[7] = system: U-373MG ATCC; assay: Antiproliferative activity against human U373MG cells at 1 uM after 96 hrs by MTT assay; assay type: functional, cell-based; method in brief: as §1
[8] = system: HeLa; assay: Cytostatic activity in human HeLa cells at 1 uM after 48 hrs by trypan blue assay; assay type: functional, cell-based
Method in brief: (§2)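 Cells seeded in DMEM with 10% FBS at 2.5 × 10³ cells/well and allowed to adhere. They were then incubated with or without 1 μM compound for 0, 24, 48, 72 and 96 h. Trypan blue exclusion was used: unstained cells were counted twice in a Neubauer chamber, in duplicate, and reported as living cell number (×10⁷). At least three independent runs, with two-way ANOVA against control.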

[9] = system: HeLa; assay: Cytostatic activity in human HeLa cells at 1 uM after 72 hrs by trypan blue assay; assay type: functional, cell-based; method in brief: as §2
[10] = system: HeLa; assay: Cytostatic activity in human HeLa cells at 1 uM after 96 hrs by trypan blue assay; assay type: functional, cell-based; method in brief: as §2
[11] = system: U373 MG; assay: Cytostatic activity in human U373MG cells at 1 uM after 48 hrs by trypan blue assay; assay type: functional, cell-based; settings: U-373MG ATCC; method in brief: as §2
[12] = system: U373 MG; assay: Cytostatic activity in human U373MG cells at 1 uM after 72 hrs by trypan blue assay; assay type: functional, cell-based; settings: U-373MG ATCC; method in brief: as §2
[13] = system: U373 MG; assay: Cytostatic activity in human U373MG cells at 1 uM after 96 hrs by trypan blue assay; assay type: functional, cell-based; settings: U-373MG ATCC; method in brief: as §2
[14] = system: HeLa; assay: Cytotoxicity against human HeLa cells at 10 uM after 24 to 96 hrs by MTT assay; assay type: functional, cell-based; method in brief: as §1
[15] = system: U-373MG ATCC; assay: Cytotoxicity against human U373MG cells at 10 uM after 24 to 96 hrs by MTT assay; assay type: functional, cell-based; method in brief: as §1

| Structure (SMILES) | Ki [1] | other results |
| --- | --- | --- |
| C#CCNC(N)=NCCCCCCCCNCCCCCCCCN=C(N)N | 0.7 nM |  |
| COc1cccc(CNC(N)=NCCCCCN)c1 | 1150 nM |  |
| CC(C)=CCN=C(N)NCCCCCCCCNCCCCCCCCN=C(N)NCC=C(C)C | 1.7 nM |  |
| N=C(N)NCCCCCCCCNCCCCCCCCNC(=N)NCC1CC1 | 0.08 nM | Activity [2]: Active; Activity [3]: Active; Activity [4]: Active; Activity [5]: Active; Activity [6]: Active; Activity [7]: Active; Activity [8]: Active; Activity [9]: Active; Activity [10]: Active; Activity [11]: Active; Activity [12]: Active; Activity [13]: Active; Activity [14]: Active; Activity [15]: Active |
| NCCCCN=C(N)Nc1ccc(F)cc1 | 630 nM |  |
| N=C(N)NCCCCCCCCNCCCCCCCCNC(=N)N [IMINOCTADIENE] | 7.5 nM |  |
| NCCCCCN=C(N)NCC1CC1 | 2580 nM |  |
| C/C=C/CNC(=N)NCCCCCCCCNCCCCCCCCNC(=N)N | 1.1 nM |  |
| CC(C)=CCNC(N)=NCCCCN=C(N)N | 700 nM |  |
| CC(C)=CCNC(N)=Nc1ccc(CN)cc1 | 18000 nM |  |
| C=C(C)CCNC(N)=NCCCCCCCCNCCCCCCCCN=C(N)N | 0.5 nM |  |
| NCCCCCN=C(N)NC/C=C/c1ccccc1 | 1530 nM |  |
| NC(N)=NCCCCCCCCNCCCCCCCCN=C(N)NCc1ccccc1 | 1 nM |  |
| N=C(N)NCCCCN [AGMATINE] | 3000 nM |  |

Now from value to compound, other results behind:

| Ki [1] | Structure (SMILES) | other results |
| --- | --- | --- |
| 22 nM | CC(C)=CCNC(=N)NCCCCCCN |  |
| 250 nM | C#CCNC(=N)NCCCCN |  |
| 1720 nM | N=C(NCCCCCN)NCCC1CCCCC1 |  |
| 3 nM | CC(C)=CCNC(N)=NCCCCCCCCNCCCCCCCCN=C(N)N |  |
| 10 nM | CC(C)=CCNC(=N)NCCCCCN |  |
| 1210 nM | CC(C)=CCNC(=N)NCCCNCCCN |  |
| 300 nM | NCCCCCCCCN [DIAMINOOCTANE] |  |
| 15 nM | CC(C)=CCNC(=N)NCCCCN |  |
| 130 nM | C=CCNC(=N)NCCCCN |  |
| 1500 nM | CC(C)=CCN=C(N)NCCCCN=C(N)NCC=C(C)C |  |
